Experimental data reported in ChEMBL document CHEMBL1144865, “N-aminoimidazole derivatives inhibiting retroviral replication via a yet unidentified mode of action” (J Med Chem, 2003).

What was measured:
[1] = tested on: C3H/3T3; experiment: Tested for minimum inhibitory concentration against MSV-Induced transformation of C3H/3T3 embryo murine fibroblast in vitro; type: functional; settings: Mus musculus
Method in brief: (§1)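 C3H/3T3 cells seeded at 20 000 cells/mL and incubated 24 h, then infected with 80 focus-forming units of MSV for 120 min. Medium was then replaced with fresh medium containing test compound. Transformation was scored microscopically after 6 days.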

[2] = tested on: MT4; experiment: (§2) Concentration that reduced the MT-4 cell viability by 50%.; type: functional, Homo sapiens; settings: Homo sapiens, MT4
Method in brief: (§3)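 Mock-infected MT-4 cells, run in parallel with the antiviral assay, were exposed to compound. Viability on day 5 was read by MTT colorimetry. The value is the concentration lowering viability by 50%. Averages ± SD from at least two independent experiments.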

[3] = tested on: Human immunodeficiency virus 1; experiment: Concentration required to inhibit the viral (HIV-1 IIIB strain) cytopathic effect by 50% in MT-4 cells.; type: functional, organism-based; settings: Human immunodeficiency virus 1, MT4
Method in brief: (§4)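 Virus-infected MT-4 cells cultured with serial compound dilutions; viability measured 5 days after infection by MTT tetrazolium colorimetric read-out. The value is the concentration protecting 50% of cells from viral cytopathic effect. Averages ± SD from at least two independent experiments. HIV-2 and SIV stocks came from infected MT-4 culture supernatants.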

[4] = tested on: Human immunodeficiency virus 1; experiment: Concentration required to inhibit the viral (HIV-1 NL4.3 strain) cytopathic effect by 50% in MT-4 cells.; type: functional, organism-based; settings: Human immunodeficiency virus 1, MT4; method in brief: as §4
[5] = tested on: Human immunodeficiency virus 1; experiment: Concentration required to inhibit the viral (HIV-1 NNRTI resistant strain) cytopathic effect by 50% in MT-4 cells.; type: functional, organism-based; settings: Human immunodeficiency virus 1, MT4
Method in brief: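 MT-4 cells infected with HIV-1(III_B)-derived strain S0561945 (K103N + Y181C RT mutations, NNRTI-resistant). Cultured with varying compound concentrations; viability read on day 5 post-infection by MTT tetrazolium colorimetry. Value is the concentration giving 50% protection against virus-induced cytopathic effect. Cytotoxicity measured in parallel on mock-infected cells at day 5. Averages ± SD from at least two independent experiments.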

[6] = tested on: Human immunodeficiency virus 2; experiment: Concentration required to inhibit the viral (HIV-2 ROD) cytopathic effect by 50% in MT-4 cells.; type: functional, organism-based, MT4; settings: Human immunodeficiency virus 2, MT4; method in brief: as §4
[7] = tested on: Simian immunodeficiency virus; experiment: Concentration required to inhibit the viral (SIV mac251) cytopathic effect by 50% in MT-4 cells.; type: functional, organism-based, MT4; settings: Simian immunodeficiency virus, mac251, MT4; method in brief: as §4
[8] = tested on: C3H/3T3; experiment: Tested for inhibitory concentration against MSV-Induced transformation of C3H/3T3 embryo murine fibroblast in vitro; type: functional, cell-based; settings: Mus musculus; method in brief: as §1
[9] = target: Human immunodeficiency virus type 1 reverse transcriptase (Human immunodeficiency virus 1) (UniProt Q72547); experiment: Tested for the concentration required to inhibit recombinant HIV-1 reverse transcriptase using polyrA.oligodT as the template primer
Method in brief: (§5)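 Recombinant HIV-1 RT assay. Template primer and labelled substrate were poly(rA).oligo(dT) with [³H]dTTP, or poly(rC).oligo(dG) with [³H]dGTP. Each radiolabelled dNTP was at 2.5 μM final in the reaction mixture.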

[10] = target: Human immunodeficiency virus type 1 reverse transcriptase (Human immunodeficiency virus 1) (UniProt Q72547); experiment: Tested for the concentration required to inhibit recombinant HIV-1 reverse transcriptase using polyrC.oligodG as the template primer; method in brief: as §5
[11] = tested on: MT4; experiment: as §2; type: functional, cell-based; settings: Homo sapiens; method in brief: as §3

In the case of `Cc1ccc(NN2C(S)=NC(C)C2c2ccccc2)cc1C` (stereo not drawn), the MIC [1] is reported as > 64.6 µM, the CC50 [2] is reported as 55.6 µM and the IC50 [3] is reported as 9.3 µM. The IC50 [4] was 3.54 µM, the IC50 [5] was > 55.6 µM and the IC50 [6] was > 55.6 µM. The IC50 [7] was 10.3 µM and the IC50 [8] was > 64.6 µM.

With `CCC1N=C(S)N(Nc2cccc(Cl)c2)C1c1ccccc1` (stereo not drawn) the MIC [1] was > 12.1 µM, the CC50 [2] was 39 µM and the IC50 [3] was 9.06 µM. For the same compound, the IC50 [4] was > 39 µM, the IC50 [5] was > 39 µM and the IC50 [6] was > 39 µM. The IC50 [7] was 3.88 µM and the IC50 [8] was > 12.1 µM.

With `Cc1nc(S)n(Nc2cccc(Cl)c2)c1-c1cccc(Cl)c1` the MIC [1] was > 11.4 µM, the CC50 [2] was 30.9 µM and the IC50 [3] was 5 µM. For the same compound, the IC50 [4] was 2.48 µM, the IC50 [5] was 1.86 µM and the IC50 [6] was 3.91 µM. For the same compound, the IC50 [7] was 1.22 µM and the IC50 [8] was > 11.4 µM.

For `Cc1nc(S)n(Nc2cccc(Cl)c2)c1-c1ccccc1`, the MIC [1] was > 63.3 µM, the CC50 [2] was 66.7 µM and the IC50 [3] was 6.39 µM. It also gave an IC50 [4] of 8.99 µM, an IC50 [5] of 9.72 µM and an IC50 [6] of 8.11 µM. The IC50 [7] was 8.2 µM and the IC50 [8] was 38 µM.

For `Cc1cccc(NN2C(S)=NC(C)C2c2ccccc2)c1` (stereo not drawn), the MIC [1] was > 67.7 µM, the CC50 [2] was 88.2 µM and the IC50 [3] was 1.56 µM. For the same compound, the IC50 [4] was 2.17 µM, the IC50 [5] was 26.1 µM and the IC50 [6] was > 35.7 µM. For the same compound, the IC50 [7] was 6.5 µM, the Concentration [9] was 125 µM and the Concentration [10] was 105 µM. The IC50 [8] was > 67.7 µM.

In the case of `CC(=O)c1ccc(C)cc1NC(C(N)=O)c1c(Cl)cccc1Cl` (stereo not drawn) [LOVIRIDE], the IC50 [3] is reported as 0.014 µM, the IC50 [4] is reported as 0.006 µM and the IC50 [5] is reported as > 10 µM. For the same compound, the IC50 [6] was > 10 µM, the IC50 [7] was > 10 µM and the CC50 [11] was > 10 µM.
